From PubChem BioAssay
This is a sample that favours compounds with a hit; in the whole collection about 1.7% have one here.
Scp1 inh – blocks human Scp-1 phosphatase activity; inhibition, % at 20 µM; 0.88% of 340,000 active; Q9GZU7; Recombinant Scp1, phosphopeptide, malachite green phosphate absorbance; AID 493091;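 active = inhibition above about 50% at 20 µM, limit read from the data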
Target sequence (Q9GZU7 76-261 limits assumed): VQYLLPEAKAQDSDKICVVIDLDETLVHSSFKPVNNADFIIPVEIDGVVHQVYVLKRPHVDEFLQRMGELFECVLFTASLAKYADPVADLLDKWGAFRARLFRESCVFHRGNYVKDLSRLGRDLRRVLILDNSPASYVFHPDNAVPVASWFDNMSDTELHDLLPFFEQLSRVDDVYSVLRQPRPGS
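System: SCP-1 catalytic domain; Reagent: Phospho 17-mer peptide substrate; Doses: one concentration, 20 µM, with 1.0% DMSO; Incubation: 45 min room-temperature reaction, 5 min colour, 30 min stabiliser; Signal: Phosphate-binding colour reagent, absorbance read at 630 nm.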
STEP block – blocks human striatal-enriched tyrosine phosphatase | inhibition, % at 20 µM | recombinant STEP, OMFP fluorogenic substrate, fluorescence | 0.25% of 360,000 active | AID 588621;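 active = inhibition at 20 µM, scaled per plate between control wells, above about 37%, limit read from the data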
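Test system: STEP tyrosine phosphatase / Reagent: OMFP at 25 µM / Doses: 20 µM, 1% DMSO / Read-out: percent inhibition scaled to no-enzyme and uninhibited-enzyme controls, plate-pattern corrected / Detection: FITC-channel fluorescence of OMFP product / Medium: Bis-Tris buffer pH 6.0, 2.5 mM DTT, 0.005% Tween 20 / Schedule: 20 min at room temperature, dark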
LMPTP inh – blocks human LMPTP phosphatase | P24666 | recombinant LMPTP-A, OMFP fluorogenic substrate, fluorescence intensity | inhibition, % at 20 µM | 0.22% of 360,000 active | AID 651560;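 active = compounds that cut the enzyme signal by at least half of the control window in the single-dose screen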
Target sequence (P24666 whole entry, looked up): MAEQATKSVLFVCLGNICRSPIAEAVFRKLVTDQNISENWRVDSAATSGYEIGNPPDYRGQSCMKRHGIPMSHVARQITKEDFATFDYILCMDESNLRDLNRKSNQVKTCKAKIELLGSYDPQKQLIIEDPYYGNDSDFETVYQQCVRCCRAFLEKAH
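Assay system: LMPTP-A, protein tyrosine phosphatase of low molecular weight / Medium: pH 6.0 Bis-Tris buffer with DTT and Triton X-100 / Schedule: 50 min enzyme reaction at room temperature, protected from light / Measured by: endpoint fluorescence intensity from OMFP dephosphorylation / Read-out basis: % inhibition relative to no-enzyme and uninhibited control wells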
DNMT1 inh – DNMT1 (human) enzyme inhibition; P26358; DNMT1 molecular beacon, Hinp1I cleavage, fluorescence; inhibition (reported as % activation of signal), % at 10 µM; 0.83% of 360,000 active; AID 588458; in the data active = inhibition above about 50%
SUMO1 PPI mod – modulators of human SUMO1-mediated protein-protein interactions; SUMO1 binding to a labelled peptide, TR-FRET, 1 h; AID 602429; inhibition, % at 20 µM; 0.33% of 360,000 active; in the data active = inhibition above about 37%
Target sequence (P63165 whole entry, looked up): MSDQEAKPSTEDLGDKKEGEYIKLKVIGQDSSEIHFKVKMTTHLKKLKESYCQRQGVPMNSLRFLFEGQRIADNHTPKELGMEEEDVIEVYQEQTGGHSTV
Each line names hits and unclear results; the compound was inactive in the other large screens.

COc1ccc(NS(=O)(=O)c2ccc(O)c(C(=O)OCC(=O)N3CCCCC3)c2)cc1	none
Cn1ccc2c(-c3ccc(C(F)(F)F)cc3)cc3c(c21)C1CCC3C1 (configuration not stated)	none (no result: Scp1 inh)
CCCCCCCCn1c2c(c(=N)c3ccccc31)CCC2	none
O=C1c2nc3ccccn3c2C(=O)N1Cc1ccccc1	SUMO1 PPI mod 39
CC(=O)Nc1ccc(S(=O)(=O)N2CCN(c3nc(NC4CCCC4)c4ccccc4n3)CC2)cc1	LMPTP inh 63
Cc1cc(C)c(S(=O)(=O)Nc2nccs2)c(C)c1	SUMO1 PPI mod 42.5
CSC(=NS(=O)(=O)c1ccc(N)cc1)NS(=O)(=O)c1cccs1	none
S=c1[nH]nc(-c2cc(-c3ccccc3)n[nH]2)n1/N=C/c1cccc(Cl)c1	SUMO1 PPI mod 88
COc1ccc(CCNC(=O)Cc2cc3c(cc2[N+](=O)[O-])OCO3)cc1OC	none
COc1ccc(F)cc1CN1CCN(C(=O)CCC(=O)Nc2nnc(C3CCCCC3)s2)CC1	none
CCC(CO)Oc1cc(NC(=O)c2ccccc2F)c2ncn(C(C)C)c2c1 (configuration not stated)	SUMO1 PPI mod 92.0
Cc1cc(C)c(C#N)c(SCC(=O)Nc2nonc2N)n1	SUMO1 PPI mod 46.0
CCOC(=O)N1CCC(NC(=O)c2ccccc2C(=O)O)CC1	SUMO1 PPI mod 43
O=C(N/C(=C\c1cccc([N+](=O)[O-])c1)C(=O)N1CCOCC1)c1ccco1	none
O=C(O)c1ccccc1NS(=O)(=O)c1cccc(-n2sc3ccccc3c2=O)c1	Scp1 inh 94.9
CCN(CC)C(=O)C(C)OC(=O)COc1ccc(Cl)cc1C (configuration not stated)	none
CCC(CO)Oc1cc(NC(=O)c2ccccc2C)c2ncn(C(C)C)c2c1 (configuration not stated)	SUMO1 PPI mod 50.0
CC(=O)Nc1cccc(-c2cnc(NC(C)=O)cn2)c1	none (no result: Scp1 inh)
Cn1c(/N=C/c2c(O)ccc3ccccc23)nc2ccccc21	SUMO1 PPI mod 82
CCN(CC)c1ccc(C(=C2C=CC(=[N+](CC)CC)C=C2)c2ccc(N(CC)CC)cc2)cc1	LMPTP inh 81
COc1ccc(NC(=O)CSc2nnc(Cc3ccc(C)cc3)c(=O)n2N)cc1OC	none
COc1ccc(NC(=O)C(=O)N/N=C\c2ccc(CNC(=O)C(=O)Nc3ccc(C)c(C)c3)o2)c(OC)c1	Scp1 inh 68.1 (no result: STEP block, LMPTP inh, DNMT1 inh, SUMO1 PPI mod)
O=C(Nc1ccc2oc(=O)ccc2c1)c1ccc(-c2ccccc2[N+](=O)[O-])o1	SUMO1 PPI mod 57.2
COC(=O)c1ccc(Nc2cc(C)nc(-c3ccccc3O)n2)cc1	SUMO1 PPI mod 58.8
CCC(CO)Oc1cc(NC(=O)c2ccccc2N)c2ncn(C(C)C)c2c1 (configuration not stated)	none
CCOC(=O)C1CCN(S(=O)(=O)c2ccc3c(c2)CC(=O)N3C)CC1	Scp1 inh 69
CCn1c(CSc2nc3ccccc3s2)nnc1SCC(=O)c1ccc(O)c(O)c1	Scp1 inh 59
CCNC(=O)c1cc2c(c(-c3cccc(-c4ccccc4F)c3)n1)[C@H](CCO)N(C(=O)CC)C2	none (no result: Scp1 inh, STEP block, DNMT1 inh)
C[C@H](NC(=O)CC[C@H]1O[C@@H](n2ccc(=O)[nH]c2=O)[C@H](O)[C@@H]1O)C(=O)O	none (no result: Scp1 inh)
NS(=O)(=O)c1ccc(CNC(=O)COc2ccc3c4c(c(=O)oc3c2)CCCC4)cc1	SUMO1 PPI mod 62.7
CC(C)(C)c1cc(-c2csc(Nc3ccccc3)[n+]2Cc2ccc(C(=O)O)cc2)cc(C(C)(C)C)c1O	SUMO1 PPI mod 42
OCCNc1nc(-c2ccccc2)c2cc(Br)ccc2n1	none
CCN(C(=O)CSc1nnc(Nc2ccc(OC)cc2)s1)C1CCS(=O)(=O)C1 (configuration not stated)	SUMO1 PPI mod 48.6
O=C(Cn1cnc2sc(-c3ccccc3)cc2c1=O)NCc1ccco1	Scp1 inh 70.7
c1cncc(-c2nc3ccccc3s2)c1	SUMO1 PPI mod 48
CC1(C)Cc2c(sc(NC(=O)COc3cccc4ccccc34)c2C#N)C(C)(C)N1	STEP block 69
CCOC(=O)c1sc(NC(=O)c2ccc(OC)cc2)nc1C	SUMO1 PPI mod 55.3
CC(Sc1nc2cc([N+](=O)[O-])ccc2n1-c1ccc(F)cc1)C(=O)NCc1ccc2c(c1)OCO2 (configuration not stated)	none
CO[C@H]1CN(C)C(=O)c2ccc(NC(=O)C3CCC3)cc2OC[C@H](C)N(CC2CCCCC2)C[C@@H]1C	none (no result: Scp1 inh, STEP block, DNMT1 inh)
O=C1C(c2ccnc3ccccc23)=C(O)c2ccccc21	DNMT1 inh 51.6
O=[N+]([O-])c1ccc(-c2ccc(/C=N/Nc3nc(N4CCCC4)nc(N4CCCC4)n3)o2)cc1	none
NC(=O)c1cc(C(=O)Cc2ccc(Cl)cc2)c[nH]1	none
O=C(NC(=S)Nc1cc([N+](=O)[O-])ccc1O)c1ccc2c(c1)OCO2	LMPTP inh 58.3
CCN(CC(=O)Nc1cc(Cl)ccc1C)C(=O)c1ccc(N2CCCC2=O)cc1	none
O=C(O)CCN1C(=O)c2ccc(NC(=O)c3ccco3)cc2C1=O	none
COc1ccc([C@H]2[C@H](C(=O)C(C)(C)C)N3N=Cc4ccccc4C3[C@]23N=C(c2ccccc2)OC3=O)cc1 (some centres not stated)	none
Cc1ccccc1C(=O)NCCNC(=O)c1ccco1	none
O=C(COC(=O)c1cccc(F)c1)NC(=O)NCc1ccccc1	none
COc1ccccc1-c1csc(C(O)c2ccc(F)cc2)n1 (configuration not stated)	none (no result: Scp1 inh)
O=C(O)CP(=O)(c1ccccc1)c1ccccc1	SUMO1 PPI mod 46.5
Cc1ccc(-c2cc(C#N)c(=O)n(Cc3c(Cl)cccc3Cl)c2)cc1	SUMO1 PPI mod 41.5
COc1ccc(S(=O)(=O)NCCN2CCOCC2)c2ccccc12	none
CCOC(=O)/C(=C\c1cccc(O)c1)c1nc2sc(C)c(C)c2c(=O)[nH]1	STEP block 84.6
CCCCn1c(NS(=O)(=O)c2ccccc2)c(S(=O)(=O)c2ccc(C)cc2)c2nc3ccccc3nc21	DNMT1 inh 80.0, SUMO1 PPI mod 48.2
O=C(/C=C/c1ccccc1)c1cc(Br)ccc(=O)c1O	DNMT1 inh 60.8
NC(CSC(c1ccccc1)(c1ccccc1)c1cccc2ccccc12)C(=O)O (configuration not stated)	DNMT1 inh 68.6
Cc1nc(/N=C\c2ccc(N(C)C)cc2)sc1C	none
CSc1cccc(NC(=O)CCc2ccccc2)c1	none
CC(C(=O)NC1CCCC1)N1CCN(S(=O)(=O)c2ccc(C(C)(C)C)cc2)CC1 (configuration not stated)	none
CCCCn1c(NC(=O)c2ccc(Br)o2)c(S(=O)(=O)c2ccccc2)c2nc3ccccc3nc21	SUMO1 PPI mod 46.7
CC(C)CCn1c(N)c(S(=O)(=O)c2cccs2)c2nc3ccccc3nc21	none
CCOC(=O)c1ccc(NC(=O)c2c(N)n(Cc3ccccc3)c(=O)[nH]c2=O)cc1	SUMO1 PPI mod 46.4
CCCCCCCCCCCCCCCC[n+]1ccccc1	none
O=C1c2ccccc2C(=O)C1c1ccnc2ccccc12	DNMT1 inh 55.7
O=C(NCc1ccco1)c1cc2cc3ccc(Cl)cc3nc2o1	none
CCCCn1c(N)c(N(CCOC)C(=O)CC(NC(=O)c2ccccc2)c2ccccc2)c(=O)[nH]c1=O (configuration not stated)	none
Nc1ccc2c(c1Cl)C(=O)c1ccc(N)c(Cl)c1C2=O	Scp1 inh 89.7, STEP block 98.6, LMPTP inh 82.3, DNMT1 inh 80.8, SUMO1 PPI mod 109.3
